Source: PubChem BioAssay (several laboratories)
Only some compounds are listed: those with a hit (about 1.1% of all), similar ones and a draw of the others.
NR2E3 ag-1 = activates human photoreceptor nuclear receptor NR2E3; Q9Y5X4; AID 2300; GST-NR2E3/biotin-RetCOR TR-FRET, 1536-well; 320,000 tested, 0.12% active; inhibition of corepressor binding, % at 4.78 µM;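 active means percent inhibition above the cutoff of mean plus 3 SD of all tested compounds, set per screening campaign, cut at about 20% in these data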;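 further: 0% = DMSO wells and 100% = biotin wells as full block of FRET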
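system = GST-tagged NR2E3 plus biotinylated RetCOR corepressor | input = 1.35 nM GST-NR2E3 | also added = 7 nM biotin-RetCOR | schedule = 5 h incubation at 4 °C | measured by = TR-FRET with europium anti-GST and streptavidin-D2, 340 nm excitation | read-out = percent loss of FRET ratio relative to control wells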
Vif inh = HIV Vif inhibition. inhibition, % at 7.49 µM. HEK293T cells, Vif self-association by quenched fluorescence, imaging, 24 h. 340,000 tested, 0.35% active. AID 602346; in the data active means inhibition above about 50%, passing the limit was not always enough
DAGLB inh = blocks human DAGLB lipase activity. Q8NCG7. HEK293T DAGLB membrane lysate, EnzChek fluorogenic substrate. inhibition, % at 5.17 µM. 340,000 tested, 0.059% active. AID 504411; in the data active means inhibition above about 34%;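 further: 0% = enzyme with vehicle and 100% = wells lacking enzyme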
Target sequence (Q8NCG7 whole entry, looked up): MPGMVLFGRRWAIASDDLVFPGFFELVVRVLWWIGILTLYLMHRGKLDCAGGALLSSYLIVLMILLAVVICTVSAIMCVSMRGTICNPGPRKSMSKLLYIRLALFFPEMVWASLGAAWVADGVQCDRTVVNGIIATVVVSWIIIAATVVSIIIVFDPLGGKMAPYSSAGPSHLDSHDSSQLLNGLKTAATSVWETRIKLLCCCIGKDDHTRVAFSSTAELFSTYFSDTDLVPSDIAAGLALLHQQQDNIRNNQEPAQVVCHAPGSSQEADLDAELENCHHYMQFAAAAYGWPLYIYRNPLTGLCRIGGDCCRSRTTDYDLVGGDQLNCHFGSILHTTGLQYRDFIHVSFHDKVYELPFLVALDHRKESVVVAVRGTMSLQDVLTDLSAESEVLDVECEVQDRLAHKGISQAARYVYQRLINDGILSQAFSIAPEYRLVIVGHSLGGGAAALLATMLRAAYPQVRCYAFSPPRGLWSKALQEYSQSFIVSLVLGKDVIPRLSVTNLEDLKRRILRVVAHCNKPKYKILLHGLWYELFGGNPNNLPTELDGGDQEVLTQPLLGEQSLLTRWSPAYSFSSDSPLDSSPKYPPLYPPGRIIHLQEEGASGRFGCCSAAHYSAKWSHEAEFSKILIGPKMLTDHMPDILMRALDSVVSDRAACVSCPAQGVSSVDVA
NR2E3 ag-2 = human photoreceptor-specific nuclear receptor agonism. Q9Y5X4. CHO-S Gal4-NCOR/VP16-NR2E3 two-hybrid, luciferase. inhibition of corepressor binding, % at 3.98 µM. 360,000 tested, 0.35% active;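 active means inhibition above the mean of all tested compounds plus 3 SD, cut at about 70% in these data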;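 further: 0% = DMSO with NR2E3 transfected cells and 100% = cells lacking NR2E3 construct; higher means lower luciferase signal from less NR2E3 corepressor binding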
core dimer inh = blocks dimerization of HCV core protein; TR-FRET GST/Flag-core106 dimerization, 1536-well; inhibition, % at 5 µM; 300,000 tested, 0.33% active; AID 1899;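 active means inhibition above the mean of all tested compounds plus 3 SD, set per screening campaign, cut at about 45% in these data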
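Material: GST/Flag-tagged HCV core106 proteins. Incubation: 4 h, 22.5 °C incubation. Read-out basis: inhibition (%) from 671 over 617 nm ratio. Measured by: TR-FRET, excitation 340 nm, emission 617 and 671 nm.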
MT1-MMP act inh = MT1-MMP (human) activation inhibition. AID 651647. P50281. 360,000 tested, 0.061% active. GFP/RFP ratio change, % at 20 µM. HT1080 RFP-PRO-GFP cells, GFP/RFP ratio fluorescence, overnight; percent of plate control window, DMSO zero;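 active means GFP/RFP ratio change of at least 30% with cell ATP level not reduced by more than half and red fluorescence within 50% of control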
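Read-out: GFP/RFP fluorescence ratio; Test system: RFP-PRO-GFP reporter HT1080 cells; Compound dosing: single-point 20 µM compound, 1% DMSO; Times: overnight compound exposure at 37 °C.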
Active calls of the source: *.

For CCN(CC)c1ccc(NC(=O)CSc2ccsc2[N+](=O)[O-])c(C)c1 the results were NR2E3 ag-1 1, DAGLB inh 3, NR2E3 ag-2 -5, core dimer inh 49* and MT1-MMP act inh -5.
Screening Cc1cc(C(=O)OCC(=O)c2ccc(Br)s2)c(C)o1 returned NR2E3 ag-1 10 and core dimer inh 8.
`CO[C@@H]1CN(C)C(=O)c2ccc(NC(=O)c3ccccc3F)cc2OC[C@@H](C)N(CC2CCOCC2)C[C@@H]1C` gave MT1-MMP act inh -1.
For Cc1ccn(C(=O)c2ccc(NC(=O)C3CC3)cc2)n1 the results were NR2E3 ag-1 5, Vif inh 4, DAGLB inh 0, NR2E3 ag-2 14, core dimer inh -1 and MT1-MMP act inh -5.
`O=C(O)c1cccc(Cn2c(Cl)c(/C=N/NC(=O)c3ccccc3Cl)sc2=O)c1` gave NR2E3 ag-1 2, Vif inh 1, DAGLB inh -1, NR2E3 ag-2 -27, core dimer inh -1 and MT1-MMP act inh 1.
Screening COc1cccc(-n2c(C)c3c(OC)cccc(=O)c3c2C)c1 returned NR2E3 ag-1 2, Vif inh 7, DAGLB inh 2, NR2E3 ag-2 -2, core dimer inh 52* and MT1-MMP act inh -10.
COC(=O)C1=C(C)N(CCCCCC(=O)O)C(=O)NC1c1ccccc1 (stereo unspecified) was read as NR2E3 ag-1 2, Vif inh -5, DAGLB inh -3, NR2E3 ag-2 20, core dimer inh 6 and MT1-MMP act inh -4.
Screening Cc1ccc([C@@H]2[C@@H]3C(=O)N(C)C(=O)[C@@H]3[C@]3(C)C(=O)N(Cc4ccc(-c5ccccc5)cc4)CC(=O)N23)o1 returned NR2E3 ag-1 -3, Vif inh -4, DAGLB inh 0, NR2E3 ag-2 -11, core dimer inh -4 and MT1-MMP act inh 5.
For C/C=C\C=C/C(=O)Nc1cccc(C2=NOC3(C2)C[C@@H](C(N)=O)N(C(=O)/C=C/C=C\C)C3)c1 (stereo partly specified) the results were NR2E3 ag-1 1, Vif inh 2, DAGLB inh -1, NR2E3 ag-2 -3, core dimer inh 39 and MT1-MMP act inh 1.
`C=CCn1c(SCC(=O)c2ccc(CNC(C)=O)o2)nc2scc(C3CC3)c2c1=O` gave NR2E3 ag-1 4, Vif inh -2, DAGLB inh 3, NR2E3 ag-2 -16, core dimer inh 48* and MT1-MMP act inh -4.
Screening COc1ccc(/C=N/n2c(-c3ccc(C)cc3)n[nH]c2=S)cc1OC returned NR2E3 ag-1 -2, Vif inh 99*, DAGLB inh -3, NR2E3 ag-2 -33, core dimer inh 1 and MT1-MMP act inh 3.
COC(=O)Cc1ccc(NC(=O)c2ccc3c(c2)C(=O)N(Cc2ccco2)C3=O)cc1 was read as NR2E3 ag-1 -3, DAGLB inh -1, NR2E3 ag-2 7, core dimer inh 12 and MT1-MMP act inh 1.
Cc1ccc(CNC(=O)c2c(-c3ccccc3Cl)noc2C)cc1 was read as NR2E3 ag-1 0, Vif inh -2, DAGLB inh 0, NR2E3 ag-2 7, core dimer inh -3 and MT1-MMP act inh -1.
COc1cc2c(cc1CNC[C@H]1O[C@@H](n3cnc4c(N)ncnc43)[C@H](O)[C@@H]1O)OCO2 was read as Vif inh 2, DAGLB inh 0, NR2E3 ag-2 -13 and MT1-MMP act inh 1.
For O=S(=O)(c1ccc(Oc2ccccc2)cc1)N1CCOCC1 the results were NR2E3 ag-1 1, DAGLB inh -2, NR2E3 ag-2 -12, core dimer inh 1 and MT1-MMP act inh 2.
CCOC(=O)c1ccc(S(=O)(=O)NC2CC2)cc1 was read as NR2E3 ag-1 0, Vif inh -15, DAGLB inh -3, NR2E3 ag-2 -20, core dimer inh -4 and MT1-MMP act inh 0.
Screening CCOc1ccc2c(C)c(C(=O)O)oc2c1OCC returned NR2E3 ag-1 4, Vif inh 55*, DAGLB inh -1, NR2E3 ag-2 4, core dimer inh 0 and MT1-MMP act inh 14.
For COC(=O)C1=CN(c2ccc(N3CCOCC3)cc2)C(N)=C(C#N)C1c1cccc(F)c1 (stereo unspecified) the results were MT1-MMP act inh -1.
Screening CN1CCN(C(=O)c2cccc(S(=O)(=O)N3CCCC3)c2)CC1 returned NR2E3 ag-1 -1, Vif inh 2, DAGLB inh -1, NR2E3 ag-2 3 and MT1-MMP act inh -1.
`CCc1cc(C(=O)N=Nc2c(O)[nH]c3ccc([N+](=O)[O-])cc23)c2ccccc2n1` gave NR2E3 ag-1 2, Vif inh 3, DAGLB inh 6, NR2E3 ag-2 -24, core dimer inh 58* and MT1-MMP act inh 11.
`COc1ccccc1NC(=O)N1CCCC1` gave NR2E3 ag-1 -2, Vif inh 3, DAGLB inh -3, NR2E3 ag-2 5, core dimer inh 0 and MT1-MMP act inh 6.
`Cc1ccc(-c2nn(-c3ccccc3)cc2/C=N/NC(=O)c2ccc(Br)o2)cc1` gave NR2E3 ag-1 1, Vif inh -17, DAGLB inh 1, NR2E3 ag-2 -59, core dimer inh 49* and MT1-MMP act inh 0.
Screening COC(=O)C1SCC2C(=O)N(Cc3cccc(C)c3)CC(=O)N21 (stereo unspecified) returned NR2E3 ag-1 2, Vif inh 128*, DAGLB inh -1, NR2E3 ag-2 -20, core dimer inh 7 and MT1-MMP act inh -1.
For Cc1nn(-c2ccc(F)cc2)c(Cl)c1/C=N/NC(=O)c1cccs1 the results were NR2E3 ag-1 1, Vif inh -4, DAGLB inh 1, NR2E3 ag-2 -87, core dimer inh 0 and MT1-MMP act inh 4.
COc1ccc([C@H]2CC(=O)C=C(c3cc4ccccc4s3)C2)cc1 was read as NR2E3 ag-1 3, Vif inh 51*, DAGLB inh -5, NR2E3 ag-2 -40 and MT1-MMP act inh -1.
